The values that follow come from ChEMBL document CHEMBL3124904, “Second-generation derivatives of the eukaryotic translation initiation inhibitor pateamine A targeting eIF4A as potential anticancer agents” (Bioorg Med Chem, 2014).

Calls of active or inactive are those of the source. No cut-off for these calls is given here.

Assay [1] is filed under the species Oryctolagus cuniculus. Kind of assay: Inhibition of cap-independent HCV-IRES-induced translation in rabbit reticulocyte lysate at 500 nM after 1.5 hrs by luciferase reporter gene assay. Format: functional. The procedure, abridged:
(§1)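 Capped bicistronic reporter mRNA: cap-dependent firefly luciferase first cistron, HCV IRES-driven Renilla second cistron. Transcribed in vitro with SP6 from the BamHI-linearised plasmid. 200 ng RNA translated in rabbit reticulocyte lysate with 70 mM KCl, 2 mM DTT, RNasin and compound in DMSO (5% v/v final), 30 °C for 1.5 h. Dual luciferase readout. Duplicates, 4 independent assays, mean IC50 by curve fit.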

For assay [2], the species on record is Oryctolagus cuniculus. The assay is described as follows: Binding affinity to eIF4A1/2 in rabbit reticulocyte lysate assessed as inhibition of cap-dependent translation up to 500 nM after 1.5 hrs by dual luciferase reporter gene assay. The procedure, abridged:
as §1

Assay [3] relates to Jurkat. Kind of assay: Antiproliferative activity against human Jurkat T cells up to 10^4 nM after 72 hrs by MTT assay. It counts as functional, cell-based. The procedure, abridged:
(§2)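 HeLa and SK-MEL2 grown in DMEM, Jurkat in RPMI 1640, each with 10% FBS and penicillin-streptomycin, at 37 °C and 5% CO2. Adherent cells seeded at 2000/well and left to recover overnight; Jurkat seeded at 5000/well with no recovery. Compound added in DMSO (0.1% final), then 72 h incubation and MTT readout.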

Assay [4] has as its system SK-MEL-2. Kind of assay: Antiproliferative activity against human SK-MEL-2 cells after 72 hrs by MTT assay in presence of 10% FBS. It counts as functional, cell-based. Particulars: SK-MEL-2, 72 h. The procedure, abridged: as §2
For assay [5], the system named is HeLa. Kind of assay: Antiproliferative activity against human HeLa cells up to 500 nM after 72 hrs by MTT assay. Format: functional, cell-based. The procedure, abridged: as §2
The subject of assay [6] is SK-MEL-2. The assay is described as follows: Antiproliferative activity against human SK-MEL-2 cells up to 10^4 nM after 72 hrs by MTT assay in presence of 10% FBS. It counts as functional, cell-based. The procedure, abridged:
as §2

Assay [7] has as its system Jurkat. Kind of assay: Immunosuppressive activity in human Jurkat T cells assessed as inhibition of IL-2 transcription. It counts as functional, cell-based.
Assay [8] can be described thus: Antiproliferative activity against BAEC assessed as DNA synthesis level after 24 hrs by thymidine incorporation assay. The note with it: Bos taurus. The procedure, abridged:
(§3)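 Cells kept at 37 °C, 5% CO2 with penicillin-streptomycin and 10% FBS. Adherent lines seeded at 2000 cells/well and left to recover overnight; Jurkat seeded at 5000 cells/well with no recovery period. Compound added in DMSO (0.1% final, vehicle-only control) at 0.001–100 nM over 10 wells. DNA synthesis read out after 24 h. Mean IC50 from at least 3 independent assays.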

Assay [9] can be described thus: Antiproliferative activity against human Jurkat T cells assessed as DNA synthesis level after 24 hrs by thymidine incorporation assay. It counts as functional, cell-based. The procedure, abridged:
as §3

Another assay relates to HaCaT. Kind of assay: Antiproliferative activity against human HaCaT cells assessed as DNA synthesis level after 24 hrs by thymidine incorporation assay. Format: functional, cell-based. The procedure, abridged:
as §3

For another assay, the system named is RKO. The assay is described as follows: Antiproliferative activity against human RKO cells assessed as DNA synthesis level after 24 hrs by thymidine incorporation assay. It counts as functional, cell-based. The procedure, abridged: as §3
Assay [10] concerns HeLa. Kind of assay: Antiproliferative activity against human HeLa cells assessed as DNA synthesis level after 24 hrs by thymidine incorporation assay. Format: functional, cell-based. The procedure, abridged:
as §3

A short description of assay [11]: Binding affinity to eIF4A1/2 in rabbit reticulocyte lysate assessed as inhibition of cap-dependent translation after 1.5 hrs by dual luciferase reporter gene assay. Also noted: species or system Oryctolagus cuniculus. The procedure, abridged:
as §1

Assay [12] in a line: Antiproliferative activity against human Jurkat T cells after 72 hrs by MTT assay. Format: functional, cell-based. The procedure, abridged:
as §2

The test system of assay [13] is HeLa. Kind of assay: Antiproliferative activity against human HeLa cells after 72 hrs by MTT assay. Format: functional, cell-based. The procedure, abridged: as §2

In the case of `COC/C=C/C=C/C(C)=C/[C@@H]1Cc2nc(cs2)CCCCC(=O)O[C@@H](C)C/C(C)=C/C=C\C(=O)O1`, the inhibition entry in the assay listed under Oryctolagus cuniculus [1] and in the assay listed under Oryctolagus cuniculus [2] was “inactive” throughout. Moreover, the result in the assay on Jurkat [3] and in the assay on HeLa [5] was inactive. Also, in the assay with SK-MEL-2 [4], the IC50 is > 5000 nM.
For the compound `CC(/C=C/C=C/CO)=C\[C@@H]1Cc2nc(cs2)CCCCC(=O)O[C@@H](C)C/C(C)=C/C#CC(=O)O1`, the inhibition result in the assay filed under Oryctolagus cuniculus [1] was “inactive”. The outcome in the assay on Jurkat [3], in the assay with SK-MEL-2 [6] and in the assay with HeLa [5] was inactive.
Consider `CC(/C=C/C(C)=C/[C@@H]1Cc2nc(cs2)[C@@H](C)C[C@@H](N)CC(=O)O[C@@H](C)C/C(C)=C/C=C\C(=O)O1)=C\CN(C)C` [PATEAMINE A], for which the IC50 was determined as 4 nM in the assay with Jurkat [7]; 0.5 nM in [8]; 0.6 nM in assay [9]; 0.42 nM with HaCaT; 0.38 nM with RKO; 0.72 nM in the assay with HeLa [10].
As for `CC(/C=C/C(C)=C/[C@@H]1Cc2nc(cs2)CCCCC(=O)O[C@@H](C)C/C(C)=C/C#CC(=O)O1)=C\CN1CCOCC1`, in the assay listed under Oryctolagus cuniculus [1], the inhibition entry is “inactive”. Further, the outcome with Jurkat [3] and with HeLa [5] was inactive. In addition, in the assay with SK-MEL-2 [4], the IC50 is > 5000 nM.
As to `CC(/C=C/CCCO)=C\[C@@H]1Cc2nc(cs2)[C@@H](C)C[C@@H](NC(=O)OC(C)(C)C)CC(=O)O[C@@H](C)C/C(C)=C/C=C\C(=O)O1`, the IC50 in the assay with Jurkat [7] was > 1000 nM.
For `C/C(Br)=C\[C@@H]1Cc2nc(cs2)CCCCC(=O)O[C@@H](C)C/C(C)=C/C=CC(=O)O1`, the result in the assay with Jurkat [3], in the assay on SK-MEL-2 [6] and with HeLa [5] was inactive.
In the case of `CC(/C=C/CCCO)=C\[C@@H]1Cc2nc(cs2)[C@@H](C)C[C@@H](NC(=O)OC(C)(C)C)CC(=O)O[C@@H](C)C/C(C)=C/C#CC(=O)O1`, the IC50 is 340 nM with Jurkat [7]; > 20 nM in assay [8]; > 100 nM with HaCaT; > 100 nM with RKO; > 100 nM with HeLa [10].
`CC(/C=C/C=C/CO)=C\[C@@H]1Cc2nc(cs2)CCCCC(=O)O[C@@H](C)C/C(C)=C/C=C\C(=O)O1`: the inhibition entry in the assay filed under Oryctolagus cuniculus [1] was “inactive”. Also, the IC50 was > 500 nM in [11], > 10000 nM in assay [12], > 5000 nM in the assay on SK-MEL-2 [4] and > 5000 nM in the assay with HeLa [13].
Turning to `CC(/C=C/C(C)=C/[C@@H]1Cc2nc(cs2)[C@@H](C)C[C@@H](NC(=O)c2ccccc2)CC(=O)O[C@@H](C)C/C(C)=C/C=C\C(=O)O1)=C\CN(C)C`, the IC50 amounted to 15 nM with Jurkat [7]; 12.8 nM in [8]; 11.6 nM in [9]; 3.4 nM in the assay on HaCaT; 4.2 nM in the assay with RKO; 16.1 nM in the assay with HeLa [10].
Consider `COCCC/C=C/C(C)=C/[C@@H]1Cc2nc(cs2)CCCCC(=O)O[C@@H](C)C/C(C)=C/C#CC(=O)O1`, for which, in the assay filed under Oryctolagus cuniculus [1], the inhibition entry is “inactive”. Moreover, in assay [12], the IC50 was > 10000 nM. For the same compound, the outcome with SK-MEL-2 [6] and in the assay with HeLa [5] was inactive.
Take `CC(/C=C/CCCO)=C\[C@@H]1Cc2nc(cs2)CCCCC(=O)O[C@@H](C)C/C(C)=C/C#CC(=O)O1`: in the assay filed under Oryctolagus cuniculus [1], the inhibition entry is “inactive”. For the same compound, the outcome with Jurkat [3], in the assay on SK-MEL-2 [6] and with HeLa [5] was inactive.
As to `CC(/C=C/CCCN(C)C)=C\[C@@H]1Cc2nc(cs2)[C@@H](C)C[C@@H](NC(=O)OC(C)(C)C)CC(=O)O[C@@H](C)C/C(C)=C/C=C\C(=O)O1`, the IC50 in the assay with Jurkat [7] was 330 nM; in assay [8], > 20 nM; with HaCaT, > 100 nM.
Consider `COCCC/C=C/C(C)=C/[C@@H]1Cc2nc(cs2)CCCCC(=O)O[C@@H](C)C/C(C)=C/C=C\C(=O)O1`, for which the inhibition result in the assay filed under Oryctolagus cuniculus [1] and in the assay listed under Oryctolagus cuniculus [2] was “inactive” throughout. The outcome in the assay with Jurkat [3], with SK-MEL-2 [6] and in the assay on HeLa [5] was inactive.
For the compound `CC(/C=C/CCCO)=C\[C@@H]1Cc2nc(cs2)CCCCC(=O)O[C@@H](C)C/C(C)=C/C=C\C(=O)O1`, the inhibition entry in the assay filed under Oryctolagus cuniculus [1] and in the assay filed under Oryctolagus cuniculus [2] was “inactive” each time. Further, the IC50 (in [12]; in the assay with SK-MEL-2 [4]) was > 5000 nM throughout. The outcome in the assay on HeLa [5] was inactive.
Consider `COCCC/C=C/C(C)=C/[C@@H]1Cc2nc(cs2)[C@@H](C)C[C@@H](NC(=O)OC(C)(C)C)CC(=O)O[C@@H](C)C/C(C)=C/C=C\C(=O)O1`, for which the IC50 in the assay on Jurkat [7] was > 1000 nM.
As for `CC(/C=C/C(C)=C/[C@@H]1Cc2nc(cs2)[C@@H](C)C[C@@H](NC(=O)C(F)(F)F)CC(=O)O[C@@H](C)C/C(C)=C/C=C\C(=O)O1)=C\CN(C)C`, the IC50 was 300 nM in the assay with Jurkat [7], > 100 nM in the assay on HaCaT, > 100 nM with RKO and > 100 nM in the assay on HeLa [10].
For the compound `CC(Br)=C[C@@H]1Cc2nc(cs2)CCCCC(=O)O[C@@H](C)C/C(C)=C/C=C\C(=O)O1`, the inhibition entry in the assay filed under Oryctolagus cuniculus [1] and in the assay listed under Oryctolagus cuniculus [2] was “inactive” in each case. Moreover, the IC50 (in assay [12]; in the assay on SK-MEL-2 [4]) was > 10000 nM each time. Besides, the outcome with HeLa [5] was inactive.
As for `COCCC/C=C/C(C)=C/[C@@H]1Cc2nc(cs2)[C@@H](C)C[C@@H](NC(=O)OC(C)(C)C)CC(=O)O[C@@H](C)C/C(C)=C/C#CC(=O)O1`, the half-maximal inhibitory concentration (IC50) is 55 nM in the assay with Jurkat [7]; > 20 nM in [8]; > 100 nM with HaCaT; > 100 nM in the assay with RKO; > 100 nM in the assay on HeLa [10].
Turning to `C/C(Br)=C\[C@@H]1Cc2nc(cs2)CCCCC(=O)O[C@@H](C)C/C(C)=C/C#CC(=O)O1`, in the assay filed under Oryctolagus cuniculus [1], the inhibition result was “inactive”. The result in the assay on Jurkat [3], in the assay on SK-MEL-2 [6] and in the assay with HeLa [5] was inactive.
For `COC/C=C/C=C/C(C)=C/[C@@H]1Cc2nc(cs2)CCCCC(=O)O[C@@H](C)C/C(C)=C/C#CC(=O)O1`, in the assay listed under Oryctolagus cuniculus [1], the inhibition entry is “inactive”. Besides, the outcome in the assay with Jurkat [3], in the assay on SK-MEL-2 [6] and in the assay with HeLa [5] was inactive.
Regarding `CC(/C=C/C(C)=C/[C@@H]1Cc2nc(cs2)CCCCC(=O)O[C@@H](C)C/C(C)=C/C#CC(=O)O1)=C\CN(C)C`, the inhibition result in the assay filed under Oryctolagus cuniculus [1] and in the assay filed under Oryctolagus cuniculus [2] was “inactive” each time. Further, the result in the assay on Jurkat [3], in the assay with SK-MEL-2 [6] and in the assay on HeLa [5] was inactive.
In the case of `CC(/C=C/C(C)=C/[C@@H]1Cc2nc(cs2)CCCCC(=O)O[C@@H](C)C/C(C)=C/C#CC(=O)O1)=C\CN1CCCC1`, the outcome in the assay with Jurkat [3], in the assay with SK-MEL-2 [6] and with HeLa [5] was inactive.
